Experimental data from ChEMBL document CHEMBL5303300, “EUbOPEN Chemogenomics Library - Multiplex” (2023).
Several values for one entry are separate records, joined by “and”; a condition that tells them apart may be missing. Equal values may be shown once.

Tested on: Fibroblast
Experiment: Multiplex assay against human fibroblast
Format: toxicity, cell-based
Conditions: number of replicates 2
Summary of the method: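 Compound was added to live cells that had been stained at seeding with Hoechst33342, BioTracker Green Microtubule Cytoskeleton Dye, MitoTracker Red and Annexin V Alexa Fluor 680, and imaging followed on a CQ1 microscope at 37°C and 5% CO2. CellPathfinder machine-learning gating divided cells into Hoechst high-intensity objects or normal cells, normal cells into healthy, pyknosed or fragmented nuclei, and pyknosed cells into mitotic or apoptotic. Tubulin, mitochondrial-mass and membrane-permeability phenotypes are per cents of healthy-nucleus cells.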

[1] = 12 h, 1 µM, compound concentration 1 uM
[2] = 12 h, 10 µM, compound concentration 10 uM
[3] = 24 h, 1 µM, compound concentration 1 uM
[4] = 24 h, 10 µM, compound concentration 10 uM
[5] = 48 h, 1 µM, compound concentration 1 uM
[6] = 48 h, 10 µM, compound concentration 10 uM

Compound: COc1ccc(-c2cc3c(C)nc(N)nc3n([C@H]3CC[C@H](OCCO)CC3)c2=O)cn1 [PF-04691502]
- Population Apoptotic (%) [1]: 34% and 55%
- Population Fragmented Nuclei (%) [1]: 15% and 13%
- Population Healthy Nuclei (%) [1]: 73% and 71%
- Population Hoechst High Intensity Objects (%) [1]: 0%
- Population Membrane Permeable-Phenotype (%) [1]: 3%
- Population Mitochondria Different-Phenotype (%) [1]: 3% and 1%
- Population Mitotic Cells (%) [1]: 65% and 45%
- Population Normal (%) [1]: 100%
- Population Pyknosed Nuclei (%) [1]: 10% and 15%
- Population Tubulin-Different-Phenotype (%) [1]: 11% and 8%
- Total Cell Count [1]: 270 and 253
- Population Apoptotic (%) [2]: 55% and 54%
- Population Fragmented Nuclei (%) [2]: 29% and 27%
- Population Healthy Nuclei (%) [2]: 51% and 60%
- Population Hoechst High Intensity Objects (%) [2]: 1% and 0%
- Population Membrane Permeable-Phenotype (%) [2]: 5% and 9%
- Population Mitochondria Different-Phenotype (%) [2]: 3% and 1%
- Population Mitotic Cells (%) [2]: 44% and 45%
- Population Normal (%) [2]: 98% and 100%
- Population Pyknosed Nuclei (%) [2]: 18% and 11%
- Population Tubulin-Different-Phenotype (%) [2]: 26% and 18%
- Total Cell Count [2]: 185 and 202
- Population Apoptotic (%) [3]: 62% and 58%
- Population Fragmented Nuclei (%) [3]: 7% and 9%
- Population Healthy Nuclei (%) [3]: 80% and 72%
- Population Hoechst High Intensity Objects (%) [3]: 0%
- Population Membrane Permeable-Phenotype (%) [3]: 4% and 2%
- Population Mitochondria Different-Phenotype (%) [3]: 1%
- Population Mitotic Cells (%) [3]: 37% and 41%
- Population Normal (%) [3]: 99%
- Population Pyknosed Nuclei (%) [3]: 12% and 17%
- Population Tubulin-Different-Phenotype (%) [3]: 7% and 3%
- Total Cell Count [3]: 262 and 247
- Population Apoptotic (%) [4]: 59% and 65%
- Population Fragmented Nuclei (%) [4]: 20%
- Population Healthy Nuclei (%) [4]: 60% and 66%
- Population Hoechst High Intensity Objects (%) [4]: 0%
- Population Membrane Permeable-Phenotype (%) [4]: 10% and 8%
- Population Mitochondria Different-Phenotype (%) [4]: 0% and 1%
- Population Mitotic Cells (%) [4]: 40% and 34%
- Population Normal (%) [4]: 99% and 100%
- Population Pyknosed Nuclei (%) [4]: 20% and 13%
- Population Tubulin-Different-Phenotype (%) [4]: 27% and 23%
- Total Cell Count [4]: 161 and 176
- Population Apoptotic (%) [5]: 60% and 59%
- Population Fragmented Nuclei (%) [5]: 8% and 12%
- Population Healthy Nuclei (%) [5]: 80% and 72%
- Population Hoechst High Intensity Objects (%) [5]: 0%
- Population Membrane Permeable-Phenotype (%) [5]: 5%
- Population Mitochondria Different-Phenotype (%) [5]: 0%
- Population Mitotic Cells (%) [5]: 39% and 40%
- Population Normal (%) [5]: 100%
- Population Pyknosed Nuclei (%) [5]: 10% and 15%
- Population Tubulin-Different-Phenotype (%) [5]: 6% and 4%
- Total Cell Count [5]: 258 and 245
- Population Apoptotic (%) [6]: 66%
- Population Fragmented Nuclei (%) [6]: 12% and 22%
- Population Healthy Nuclei (%) [6]: 59%
- Population Hoechst High Intensity Objects (%) [6]: 0%
- Population Membrane Permeable-Phenotype (%) [6]: 7% and 4%
- Population Mitochondria Different-Phenotype (%) [6]: 1%
- Population Mitotic Cells (%) [6]: 33%
- Population Normal (%) [6]: 100%
- Population Pyknosed Nuclei (%) [6]: 27% and 17%
- Population Tubulin-Different-Phenotype (%) [6]: 32% and 19%
- Total Cell Count [6]: 140 and 170

Compound: Cn1cc(-n2cnc3c(NCc4nc5cc(Cl)c(Cl)cc5[nH]4)nc(N4CCOCC4)nc32)cn1
- Population Apoptotic (%) [1]: 39% and 65%
- Population Healthy Nuclei (%) [1]: 79% and 57%
- Population Hoechst High Intensity Objects (%) [1]: 0% and 3%
- Population Membrane Permeable-Phenotype (%) [1]: 7%
- Population Mitochondria Different-Phenotype (%) [1]: 2% and 3%
- Population Mitotic Cells (%) [1]: 60% and 34%
- Population Normal (%) [1]: 100% and 96%
- Population Pyknosed Nuclei (%) [1]: 15% and 19%
- Population Tubulin-Different-Phenotype (%) [1]: 29% and 27%
- Total Cell Count [1]: 211 and 225
- Population Apoptotic (%) [2]: 55% and 51%
- Population Fragmented Nuclei (%) [2]: 10% and 19%
- Population Healthy Nuclei (%) [2]: 59% and 60%
- Population Hoechst High Intensity Objects (%) [2]: 0%
- Population Membrane Permeable-Phenotype (%) [2]: 25% and 27%
- Population Mitochondria Different-Phenotype (%) [2]: 3% and 5%
- Population Mitotic Cells (%) [2]: 44% and 48%
- Population Normal (%) [2]: 100%
- Population Pyknosed Nuclei (%) [2]: 30% and 20%
- Population Tubulin-Different-Phenotype (%) [2]: 74% and 81%
- Total Cell Count [2]: 147 and 142
- Population Apoptotic (%) [3]: 89% and 85%
- Population Fragmented Nuclei (%) [3]: 27% and 14%
- Population Healthy Nuclei (%) [3]: 32% and 46%
- Population Hoechst High Intensity Objects (%) [3]: 6% and 1%
- Population Membrane Permeable-Phenotype (%) [3]: 12%
- Population Mitochondria Different-Phenotype (%) [3]: 2% and 1%
- Population Mitotic Cells (%) [3]: 10% and 14%
- Population Normal (%) [3]: 93% and 98%
- Population Pyknosed Nuclei (%) [3]: 40% and 38%
- Population Tubulin-Different-Phenotype (%) [3]: 28% and 53%
- Total Cell Count [3]: 229 and 205
- Population Apoptotic (%) [4]: 63% and 65%
- Population Fragmented Nuclei (%) [4]: 10% and 19%
- Population Healthy Nuclei (%) [4]: 62% and 59%
- Population Hoechst High Intensity Objects (%) [4]: 0%
- Population Membrane Permeable-Phenotype (%) [4]: 14%
- Population Mitochondria Different-Phenotype (%) [4]: 6% and 13%
- Population Mitotic Cells (%) [4]: 36% and 34%
- Population Normal (%) [4]: 99%
- Population Pyknosed Nuclei (%) [4]: 27% and 21%
- Population Tubulin-Different-Phenotype (%) [4]: 79% and 85%
- Total Cell Count [4]: 149 and 148
- Population Apoptotic (%) [5]: 93% and 94%
- Population Fragmented Nuclei (%) [5]: 27% and 13%
- Population Healthy Nuclei (%) [5]: 12% and 16%
- Population Hoechst High Intensity Objects (%) [5]: 5% and 0%
- Population Membrane Permeable-Phenotype (%) [5]: 12% and 29%
- Population Mitochondria Different-Phenotype (%) [5]: 4% and 3%
- Population Mitotic Cells (%) [5]: 6% and 5%
- Population Normal (%) [5]: 94% and 99%
- Population Pyknosed Nuclei (%) [5]: 60% and 69%
- Population Tubulin-Different-Phenotype (%) [5]: 36% and 61%
- Total Cell Count [5]: 218 and 190
- Population Apoptotic (%) [6]: 81% and 87%
- Population Fragmented Nuclei (%) [6]: 15% and 19%
- Population Healthy Nuclei (%) [6]: 35% and 38%
- Population Hoechst High Intensity Objects (%) [6]: 1% and 0%
- Population Membrane Permeable-Phenotype (%) [6]: 20% and 11%
- Population Mitochondria Different-Phenotype (%) [6]: 22% and 19%
- Population Mitotic Cells (%) [6]: 18% and 12%
- Population Normal (%) [6]: 98% and 100%
- Population Pyknosed Nuclei (%) [6]: 49% and 41%
- Population Tubulin-Different-Phenotype (%) [6]: 74% and 78%
- Total Cell Count [6]: 154 and 134

Compound: CCCN(CCc1cccs1)[C@H]1CCc2c(O)cccc2C1 [ROTIGOTINE]
- Population Apoptotic (%) [1]: 73% and 35%
- Population Fragmented Nuclei (%) [1]: 9% and 11%
- Population Healthy Nuclei (%) [1]: 76% and 71%
- Population Hoechst High Intensity Objects (%) [1]: 0%
- Population Membrane Permeable-Phenotype (%) [1]: 6% and 3%
- Population Mitochondria Different-Phenotype (%) [1]: 2% and 0%
- Population Mitotic Cells (%) [1]: 26% and 64%
- Population Normal (%) [1]: 100% and 99%
- Population Pyknosed Nuclei (%) [1]: 14% and 16%
- Population Tubulin-Different-Phenotype (%) [1]: 15% and 10%
- Population Fragmented Nuclei (%) [2]: 17% and 18%
- Population Healthy Nuclei (%) [2]: 78% and 73%
- Population Hoechst High Intensity Objects (%) [2]: 0%
- Population Membrane Permeable-Phenotype (%) [2]: 0% and 1%
- Population Mitochondria Different-Phenotype (%) [2]: 0% and 1%
- Population Mitotic Cells (%) [2]: 50% and 86%
- Population Normal (%) [2]: 100%
- Population Pyknosed Nuclei (%) [2]: 4% and 7%
- Population Tubulin-Different-Phenotype (%) [2]: 13% and 14%
- Population Apoptotic (%) [3]: 52% and 46%
- Population Fragmented Nuclei (%) [3]: 9% and 12%
- Population Healthy Nuclei (%) [3]: 81% and 75%
- Population Hoechst High Intensity Objects (%) [3]: 0%
- Population Membrane Permeable-Phenotype (%) [3]: 4%
- Population Mitochondria Different-Phenotype (%) [3]: 0% and 1%
- Population Mitotic Cells (%) [3]: 47% and 53%
- Population Normal (%) [3]: 100% and 99%
- Population Pyknosed Nuclei (%) [3]: 9% and 12%
- Population Tubulin-Different-Phenotype (%) [3]: 7% and 6%
- Population Fragmented Nuclei (%) [4]: 24% and 14%
- Population Healthy Nuclei (%) [4]: 71% and 80%
- Population Hoechst High Intensity Objects (%) [4]: 0%
- Population Membrane Permeable-Phenotype (%) [4]: 1% and 0%
- Population Mitochondria Different-Phenotype (%) [4]: 0% and 2%
- Population Normal (%) [4]: 100%
- Population Pyknosed Nuclei (%) [4]: 3% and 5%
- Population Tubulin-Different-Phenotype (%) [4]: 10% and 8%
- Population Apoptotic (%) [5]: 36% and 68%
- Population Fragmented Nuclei (%) [5]: 11% and 13%
- Population Healthy Nuclei (%) [5]: 82% and 79%
- Population Hoechst High Intensity Objects (%) [5]: 0%
- Population Membrane Permeable-Phenotype (%) [5]: 3% and 2%
- Population Mitochondria Different-Phenotype (%) [5]: 0%
- Population Mitotic Cells (%) [5]: 63% and 31%
- Population Normal (%) [5]: 100%
- Population Pyknosed Nuclei (%) [5]: 5% and 7%
- Population Tubulin-Different-Phenotype (%) [5]: 5% and 3%
- Population Apoptotic (%) [6]: 87% and 80%
- Population Fragmented Nuclei (%) [6]: 19% and 20%
- Population Healthy Nuclei (%) [6]: 76% and 77%
- Population Hoechst High Intensity Objects (%) [6]: 0%
- Population Membrane Permeable-Phenotype (%) [6]: 3% and 1%
- Population Mitochondria Different-Phenotype (%) [6]: 0%
- Population Mitotic Cells (%) [6]: 12% and 20%
- Population Normal (%) [6]: 100%
- Population Pyknosed Nuclei (%) [6]: 4% and 2%
- Population Tubulin-Different-Phenotype (%) [6]: 9% and 3%
